High-throughput results deposited in PubChem BioAssay by several laboratories.
Hits are enriched below; roughly 2.6% of the tested compounds scored in any of these assays.
NadD inh – NadD (S. aureus) enzyme inhibition | purified NadD enzyme, colorimetric absorbance read-out | inhibition, % at 20 µM | 360,000 compounds, 0.78% hits; in the data active = inhibition above about 26%
rCAG binder – binds r(CAG) RNA repeats; r(CAG) RNA repeat, TO-PRO-1 dye displacement fluorescence; inhibition, % at 3 µM; 370,000 compounds, 1.3% hits; AID 651821;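 active = inhibition above the plate cutoff, the mean of all test compounds on that plate plus 3 SD, cut at about 35% in these data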;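 note: 0% = DMSO alone and 100% = 100 µM mitoxantrone as full dye displacement; higher means more dye released from RNA so lower well fluorescence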
ABHD5 PLIN5 PPI – blocks binding of human ABHD5 to perilipin-5; Q00G26+Q8WTS1; inhibition, % at 4 µM; 360,000 compounds, 0.78% hits; Split G. princeps luciferase complementation, luminescence, 4 h;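 active = inhibition above the mean inhibition across every tested compound plus 3 SD, cut at about 22% in these data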;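 note: 0% = DMSO only wells and the 100% control is not disclosed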
Target sequence (Q00G26 whole entry, looked up): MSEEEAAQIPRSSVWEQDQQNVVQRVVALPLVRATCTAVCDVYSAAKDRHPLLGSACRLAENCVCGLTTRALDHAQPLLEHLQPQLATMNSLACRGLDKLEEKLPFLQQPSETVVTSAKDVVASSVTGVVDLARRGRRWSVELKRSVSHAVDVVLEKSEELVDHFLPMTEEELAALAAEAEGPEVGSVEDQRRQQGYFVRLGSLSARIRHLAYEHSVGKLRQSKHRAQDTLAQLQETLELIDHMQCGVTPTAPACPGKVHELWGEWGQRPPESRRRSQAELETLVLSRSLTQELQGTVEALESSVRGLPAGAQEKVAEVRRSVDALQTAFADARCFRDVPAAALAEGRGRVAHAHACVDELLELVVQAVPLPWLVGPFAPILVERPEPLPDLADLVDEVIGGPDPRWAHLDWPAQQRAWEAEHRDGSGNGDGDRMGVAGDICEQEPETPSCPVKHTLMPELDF
Target sequence (Q8WTS1 whole entry, looked up): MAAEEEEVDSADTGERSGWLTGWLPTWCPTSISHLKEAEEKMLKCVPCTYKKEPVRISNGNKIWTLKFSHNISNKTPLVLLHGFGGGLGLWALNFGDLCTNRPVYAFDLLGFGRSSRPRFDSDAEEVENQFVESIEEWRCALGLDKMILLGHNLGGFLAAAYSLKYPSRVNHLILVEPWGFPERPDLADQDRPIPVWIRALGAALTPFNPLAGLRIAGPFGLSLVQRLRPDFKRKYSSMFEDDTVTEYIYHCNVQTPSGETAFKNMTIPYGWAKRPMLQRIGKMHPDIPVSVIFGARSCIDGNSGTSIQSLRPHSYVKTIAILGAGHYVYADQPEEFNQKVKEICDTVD
core dimer inh – blocks dimerization of HCV core protein; TR-FRET GST/Flag-core106 dimerization, 1536-well; inhibition, % at 5 µM; 300,000 compounds, 0.33% hits; AID 1899;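 active = inhibition above the mean of all tested compounds plus 3 SD, set per screening campaign, cut at about 45% in these data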
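test system = GST/Flag-tagged HCV core106 proteins | probe or stimulus = Eu donor and XL665 acceptor anti-tag antibodies | times = compound-protein-antibody incubation 4 h at 22.5 °C | signal = TR-FRET, excitation 340 nm, emission 617 and 671 nm | measure = percent inhibition of core106 dimerization signal | controls = wells lacking GST-core106 and wells with excess unlabelled core106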
ABHD5 PLIN5 conf – confirmation of human ABHD5-PLIN5 interaction inhibitors | shares compounds with ABHD5 PLIN5 PPI | biochemical ABHD5-PLIN5 interaction, luminescence | inhibition, % at 4 µM | 2,200 compounds, 67% hits; in the data active = inhibition above about 23%;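 note: 0% = DMSO vehicle wells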
HNF4 split-luc – counter-screen for ABHD5-PLIN5 inhibitors: HNF4 split-luciferase. shares compounds with ABHD5 PLIN5 PPI. HNF4 dimerization, luminescence, biochemical. inhibition, % at 4 µM. 2,200 compounds, 77% hits;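 active = mean inhibition across replicate wells exceeding the computed hit threshold, cut at about 13% in these data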;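 note: light from luciferase halves that rejoin when HNF4 fusion proteins dimerize; 0% = DMSO only wells and the 100% control is not given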
An asterisk follows results filed as active; nt = not tested or not shown.

SMILES	NadD inh	rCAG binder	ABHD5 PLIN5 PPI	core dimer inh	ABHD5 PLIN5 conf	HNF4 split-luc
NS(=O)(=O)c1ccc(CCNC(=O)c2cc(-c3ccco3)nc3ccccc23)cc1	4	27	25*	nt	22*	22*
Cc1onc(-c2ccccc2)c1C(=O)Nc1ccc(S(=O)(=O)Nc2nccs2)cc1	-3	33	-2	4	nt	nt
O=C(Nc1scc(-c2ccccc2)c1C(=O)O)c1ccccc1Cl	-4	19	12	10	nt	nt
CC(C)C[C@H](N)c1nnc(S(=O)(=O)Cc2cccc(F)c2)o1	2	5	38*	-4	42*	76*
CCOCCn1c(=NC(=O)c2cc3ccccc3oc2=O)sc2cc(S(N)(=O)=O)ccc21	18	6	3	10	nt	nt
C[C@H](CO)N1C[C@H](C)[C@H](CN(C)C(=O)c2ccc(N3CCN(C)CC3)cc2)OCc2cnnn2CCCC1=O	-3	2	1	nt	nt	nt
Cc1ccc(/C=C2/NC(=O)N(Cc3ccccc3F)C2=O)o1	9	14	40*	-1	17	81*
C[C@]1(C2CCCC2)Cc2cc(OCC(=O)O)c(Cl)c(Cl)c2C1=O	-5	8	4	15	nt	nt
Cc1nn(-c2ccccc2)c2nc(-c3ccncc3)cc(C(=O)NCc3ccco3)c12	13	15	24*	27	21	26*
CC1CCc2c(sc(NC(=O)c3ccco3)c2C(=O)O)C1 (centres undefined)	-8	16	8	2	nt	nt
Cn1c(CN2CCCC2)nc2cc(NC(=O)c3ccc(Cl)cc3)ccc21	-8	-3	49*	0	6	-1
COc1cc(/C=C/C(=O)c2ccc([N+](=O)[O-])o2)ccc1O	0	2	27*	0	96*	94*
Cc1ccc(-c2cc(C(=O)Nc3ccccc3C(N)=O)c3ccccc3n2)o1	4	22	43*	21	28*	28*
COc1cc(SC#N)ccc1N=Cc1c(C)[nH]n(-c2cccc3ccccc23)c1=O	nt	nt	nt	0	nt	nt
COC(=O)C(CC(C)C)N(Cc1ccc(Br)cc1)S(=O)(=O)CCl (centres undefined)	nt	2	nt	nt	nt	nt
O=C(O)CC/C(=C\c1cc([N+](=O)[O-])ccc1Cl)c1nc2ccccc2s1	1	25	5	6	nt	nt
CC(C)C(=O)NC(c1ccc(Cl)cc1Cl)c1ccc2cccnc2c1O (centres undefined)	15	5	29*	1	15	5
O=C(CSc1nnc(-c2ccccc2)n1-c1ccccc1)NN=Cc1ccc(-c2ccccc2)cc1	nt	7	nt	nt	nt	nt
CC(=O)N(c1ccc2oc(=O)sc2c1)S(=O)(=O)c1ccc(C(=O)O)cc1	1	28	25*	-3	-42	82*
COc1cccc(NC(=O)CCc2nnc3ccc(NCc4ccco4)nn23)c1	0	6	29*	21	8	9
O=C(NC1CCCCC1)c1nc(C2CCNCC2)oc1-c1ccccc1	-6	9	-3	nt	nt	nt
Cn1c(CCN2CCCC2)nc2cc(NS(=O)(=O)c3ccc(Cl)cc3)ccc21	22	2	27*	10	18	16*
Cc1cc(C)cc(N=C2NC(=O)/C(=C/c3cccs3)S2)c1	6	21	0	12	nt	nt
COc1cccc(NC(=O)c2nc(S(C)(=O)=O)ncc2Cl)c1	-4	-1	53*	-5	77*	102*
O=C(CSc1nnc(-c2ccncc2)n1-c1ccc(Cl)cc1)c1ccc(Cl)c(Cl)c1	nt	5	nt	nt	nt	nt
SMILES	NadD inh	rCAG binder	ABHD5 PLIN5 PPI	core dimer inh	ABHD5 PLIN5 conf	HNF4 split-luc
C=CCn1c(SCc2ccc3c(c2)OCO3)nc2scc(-c3ccco3)c2c1=O	24	3	36*	0	17	10
c1ccc(CN2CCCC3CC2c2ccccc23)cc1 (centres undefined)	nt	5	nt	nt	nt	nt
O=C1Nc2ccccc2/C1=C/c1ccccc1Cl	-5	1	27*	5	40*	26*
O=C(NCc1ccco1)Nc1ccc2nsnc2c1	9	6	38*	0	50*	82*
COc1ccc(C(=O)N/N=C/c2ccc(OC)c(COc3ccccc3)c2)cc1	-1	-1	15	6	nt	nt
COC(=O)C1=C(C)N(Cc2ccccc2C(F)(F)F)C(=NCc2ccc(C(F)(F)F)cc2)NC1c1cccc(Cl)c1 (centres undefined)	nt	4	nt	nt	nt	nt
O=C(NC1CCCCN(Cc2cccc(F)c2)C1=O)c1ccc(F)cc1 (centres undefined)	nt	3	nt	nt	nt	nt
O=C(CC1C(=O)NCCN1Cc1ccoc1)NCCc1ccc(Cl)cc1 (centres undefined)	1	0	38*	-2	20	16*
CC(NC(=O)COC(=O)C1CCC1)c1ccccc1 (centres undefined)	2	0	23*	0	4	1
CCOC(=O)C1=C(C)N(c2ccccc2)C(=O)/C1=C\c1ccc(O)c(OC)c1	-6	6	26*	-2	39*	49*
Cc1ccc(Cl)cc1NC1=C/C(=N\S(=O)(=O)c2cccs2)c2ccccc2C1=O	6	9	-6	22	nt	nt
COc1ccc(-n2sc3ccccc3c2=O)cc1	-4	2	76*	nt	81*	120*
O=C(Nc1ccc(Cl)cc1)Nc1ccccc1C(=O)O	-1	14	5	1	nt	nt
CCCc1cc(=O)[nH]c(Nc2ccc(O)cc2)n1	0	3	-8	-4	nt	nt
Cc1ccc(Cn2nnc3c(=O)[nH]c(C4CCN(S(=O)(=O)c5ccc(C)cc5)CC4)nc32)cc1	22	8	3	21	nt	nt
CCOC(=O)Nc1ccc2c(c1)N(C(=O)CCN(CC)CC)c1ccccc1S2=O (centres undefined)	-1	-5	23*	2	21	78*
Cc1cccn2c(=O)nc(SCC(=O)Nc3cccc4ccccc34)nc12	0	-2	104*	2	1	0
COc1ccc2[nH]c(=O)c(CN(Cc3nnnn3Cc3ccco3)C3CCCCC3)cc2c1	8	0	21	19	nt	nt
COc1cc(N2CCCC2)c(OC)cc1/C=C(/C#N)c1cccc(F)c1	11	nt	-1	2	nt	nt
CSC(=Nc1ccccc1)N=C(SCc1ccccc1)N(C)C	1	-1	81*	nt	96*	57*
CN(C)CCCN(C(=O)COc1ccc(Cl)cc1)c1nc2cc3c(cc2s1)OCCO3	-6	4	0	-6	nt	nt
CC(C)Oc1ccc(C(=O)/C=C2/C(=O)Nc3ccccc32)cc1	-9	14	62*	14	82*	86*
CCCCCCCCCCCCCCCC[n+]1cccc2ccccc21	53*	8	35*	-11	16	-3
